# Published values gathered from unrelated publications.
# Organism: Salmonella enterica
# Read-out: microbial growth
Compound,technique,strain,time,pH,MIC
O=C(N[C@H](CO)[C@H](O)c1ccc([N+](=O)[O-])cc1)C(Cl)Cl,,CHOLERAESUIS,20 h,pH 5.5,2 µg/mL
CC1(C)S[C@@H]2[C@H](NC(=O)[C@H](N)c3ccccc3)C(=O)N2[C@H]1C(=O)O,broth dilution,PARATYPHI,16 h,,32 µg/mL
C[C@H]1COc2c(N3CCN(C)CC3)c(F)cc3c(=O)c(C(=O)O)cn1c23,agar dilution,TYPHI,,,≤ 0.03 µg/mL
O=C1NN=C(N=Cc2ccccc2)C1=NNn1c(-c2ccccc2)nc2ccccc2c1=O,broth dilution,PARATYPHI,24 h,,114 µM
CO/N=C(\C(=O)N[C@@H]1C(=O)N2C(C(=O)O)=C(CSc3nc(=O)c(=O)[nH]n3C)CS[C@H]12)c1csc(N)n1,,CHOLERAESUIS,20 h,pH 5.5,0.125 µg/mL
CC1=NN(CNc2ccccc2[N+](=O)[O-])C(=O)C1=NNn1c(-c2ccccc2)nc2ccccc2c1=O,broth dilution,PARATYPHI,24 h,,50.4 µM
CCCCCCCCCCCC(=O)OC[C@H]1O[C@@H](n2cc(C)c(=O)[nH]c2=O)C[C@@H]1OC(=O)c1ccc(C(C)(C)C)cc1,broth dilution,TYPHI,,,0.5 µg/mL
CO[C@H]1O[C@H](COC(c2ccccc2)(c2ccccc2)c2ccccc2)[C@@H](OC(=O)c2ccc(C(C)(C)C)cc2)[C@H](OC(=O)c2ccc(C(C)(C)C)cc2)[C@H]1OC(=O)c1ccc(C(C)(C)C)cc1,broth dilution,TYPHI,,,2 µg/mL
CO/N=C(\C(=O)N[C@@H]1C(=O)N2C(C(=O)O)=C(CSC(=O)c3ccco3)CS[C@H]12)c1csc(N)n1,,ENTERITIDIS,20 h,pH 5.5,1 µg/mL
C[C@H]1[C@H](NC(=O)/C(=N\OC(C)(C)C(=O)O)c2csc(N)n2)C(=O)N1S(=O)(=O)O,agar dilution,TYPHI,,,≤ 0.03 µg/mL
CCn1cc(C(=O)O)c(=O)c2ccc(C)nc21,broth dilution,TYPHI,24 h,,15.6 µg/mL
CC(=O)NCN1N=C(C)C(=NNn2c(-c3ccccc3)nc3ccccc3c2=O)C1=O,broth dilution,PARATYPHI,24 h,,59.9 µM
CCCCCCCCCCCC(=O)OC[C@H]1O[C@@H](n2cc(C)c(=O)[nH]c2=O)C[C@@H]1O,broth dilution,TYPHI,,,1 µg/mL
O=C1NN=C(N=Cc2ccc(O)cc2O)C1=NNn1c(-c2ccccc2)nc2ccccc2c1=O,broth dilution,PARATYPHI,24 h,,53.5 µM
CCN1CCN(c2cc3c(cc2F)c(=O)c(C(=O)O)cn3C2CC2)CC1,,CHOLERAESUIS,20 h,pH 7.2,0.0625 µg/mL
CC1=NN(CNc2ccc(C(=O)O)cc2)C(=O)C1=NNn1c(-c2ccccc2)nc2ccccc2c1=O,broth dilution,PARATYPHI,24 h,,50.5 µM
CS(=O)(=O)c1ccc([C@@H](O)[C@@H](CF)NC(=O)C(Cl)Cl)cc1,,CHOLERAESUIS,20 h,pH 7,4 µg/mL
O=C(O)c1cn(C2CC2)c2cc(N3CCNCC3)c(F)cc2c1=O,broth dilution,TYPHI,24 h,,62.5 µg/mL
CC1=NN(CNc2ccc(Cl)cc2)C(=O)C1=NNn1c(-c2ccccc2)nc2ccccc2c1=O,broth dilution,PARATYPHI,24 h,,103 µM
[H]/N=C(/N)N[C@H]1[C@H](O)[C@@H](O)[C@H](O[C@@H]2O[C@@H](C)[C@](O)(C=O)[C@H]2O[C@@H]2O[C@@H](CO)[C@H](O)[C@@H](O)[C@@H]2NC)[C@@H](N/C(N)=N\[H])[C@@H]1O,,CHOLERAESUIS,20 h,pH 7,4100 µg/mL
